# Measured values from different studies.
# Each line is one published result; the experiments were not run side by side.
Structure (SMILES),target or system,test,test system,conditions,quantity,value
Fc1ccc(Nc2c(-c3ccc(F)cn3)nc3ccccn23)cc1,Leishmania infantum,parasite growth,,"5 days, intracellular, amastigote",EC50,12.6 µM
O=C1NC(=S)S/C1=C\c1ccc(-c2ccc(N(c3ccccc3)c3ccccc3)cc2)c2ccccc12,Streptococcus pyogenes,"microbial killing, broth dilution",ATCC19615,,MBC,> 1000 µg/mL
COc1ccc(NC(=O)c2c(Nc3ccccc3)sc(C#N)c2NC(=O)CNc2ccc(Br)cc2)cc1,HCT-116,"cell growth or viability, SRB",,"1 nM, 48 h",viability,101%
Cc1ccc2nc(-c3ccccc3)c(CNc3ccc(F)cc3)n2c1,Leishmania infantum,parasite growth,,"intracellular, amastigote",IC50,> 64 µM
COc1ccc(NC(=O)c2c(Nc3ccccc3)sc(C(=O)NN=Cc3ccc(C)cc3)c2NC(C)=O)cc1,HCT-116,"cell growth or viability, SRB",,"0.1 µM, 48 h",viability,80.5%
COc1cc(OC)cc(-c2c(-c3ccccn3)nc3n2CCC3)c1,Leishmania infantum,parasite growth,,"5 days, intracellular, amastigote",EC50,1.26 µM
O=C(O)CN1C(=O)/C(=C/c2ccc(-c3ccc(N(c4ccccc4)c4ccccc4)cc3)c3ccccc23)NC1=S,Streptococcus mutans,"microbial killing, broth dilution",ATCC25175,,MBC,> 1000 µg/mL
NC(=O)N1c2ccccc2C=Cc2ccccc21,,MES seizures,rat,intraperitoneal,ED50,6.5 mg/kg
O=C1NC(=S)N/C1=C\c1ccc(-c2ccc(N(c3ccccc3)c3ccccc3)cc2)c2ccccc12,Streptococcus mutans,"microbial killing, broth dilution",ATCC25175,,MBC,> 1000 µg/mL
COc1ccc(NC(=O)c2c(Nc3ccccc3)sc(C#N)c2NC(=O)CNc2ccc([N+](=O)[O-])cc2)cc1,HCT-116,"cell growth or viability, SRB",,"1 nM, 48 h",viability,103%
O=C1NC(=S)N/C1=C\c1ccc(-c2ccc(N(c3ccccc3)c3ccccc3)cc2)cc1,Streptococcus pyogenes,"microbial killing, broth dilution",ATCC19615,,MBC,> 1000 µg/mL
CS(=O)(=O)c1ccc2nc(-c3ccccn3)c(Nc3ccc(F)cc3)n2c1,Leishmania infantum,parasite growth,,"intracellular, amastigote",IC50,32.5 µM
CNC(=O)c1cc(Oc2ccc(NC(=O)Nc3ccc(Cl)c(C(F)(F)F)c3)cc2)ccn1,HCT-116,"cell growth or viability, SRB",,"1 nM, 48 h",viability,100%
O=C(O)CN1C(=O)/C(=C/c2c3ccccc3c(-c3ccc(N(c4ccccc4)c4ccccc4)cc3)c3ccccc23)SC1=S,Streptococcus mutans,"microbial killing, broth dilution",ATCC25175,,MBC,> 1000 µg/mL
COc1cccnc1-c1nc2ccccn2c1N(C)c1ccc(F)cc1,Leishmania infantum,parasite growth,,"intracellular, amastigote",EC50,1.58 µM
COc1ccc(NC(=O)c2c(Nc3ccccc3)sc(C(=O)NN=Cc3ccc(Br)cc3)c2NC(C)=O)cc1,HCT-116,"cell growth or viability, SRB",,"1 µM, 48 h",viability,72.8%
O=C(O)CN1C(=O)/C(=C/c2ccc(-c3ccc(N(c4ccccc4)c4ccccc4)cc3)cc2)NC1=S,Streptococcus mutans,"microbial growth, broth dilution",ATCC25175,,MIC,62.5 µg/mL
CN(C)C(=O)c1ccc(-c2c(-c3ccccn3)nc3n2CCC3)cc1,Leishmania infantum,parasite growth,,"5 days, intracellular, amastigote",EC50,39.8 µM
COc1ccc2occ(/C=C/c3cc(OC)c(OC)c(OC)c3)c(=O)c2c1,HSC-2,"cell growth or viability, MTT",,6.7 h,CC50,50 µM
O=C1O[C@H]([C@@H](O)CO)C(O)=C1O,,"DPPH scavenging, absorbance",,15 min,EC50,34 µM
COc1ccc(/C=C/c2coc3ccc(OC)cc3c2=O)cc1,HSC-2,"cell growth or viability, MTT",,7 h,CC50,20 µM
O=C(O)CN1C(=O)/C(=C/c2ccc(-c3ccc(N(c4ccccc4)c4ccccc4)cc3)cc2)SC1=S,Streptococcus mutans,"microbial growth, broth dilution",ATCC25175,,MIC,1000 µg/mL
COc1ccc(NC(=O)c2c(Nc3ccccc3)sc(C(=O)NN=Cc3ccc(Cl)cc3)c2NC(C)=O)cc1,HCT-116,"cell growth or viability, SRB",,"1 nM, 48 h",viability,101%
O=C(O)CN1C(=O)/C(=C/c2ccc(-c3ccc(N(c4ccccc4)c4ccccc4)cc3)c3ccccc23)SC1=S,Streptococcus mutans,"microbial growth, broth dilution",ATCC25175,,MIC,1000 µg/mL
COc1ccc(NC(=O)c2c(Nc3ccccc3)sc(C#N)c2NC(=O)CNc2ccc(Cl)cc2)cc1,HCT-116,"cell growth or viability, SRB",,"1 µM, 48 h",viability,60.1%
COc1cccc(-c2nc3ccccn3c2Nc2ccc(F)cc2)n1,Leishmania infantum,parasite growth,,"5 days, intracellular, amastigote",EC50,> 63.1 µM
COc1ccc(NC(=O)c2c(Nc3ccccc3)sc(C#N)c2NC(=O)CNc2ccccc2Cl)cc1,HCT-116,"cell growth or viability, SRB",,"0.1 µM, 48 h",viability,64.3%
c1ccc(-c2nc3n(c2-c2ccncc2)CCC3)nc1,Leishmania infantum,parasite growth,,"intracellular, amastigote",IC50,> 64 µM
Cc1c(C)c2c(c(C)c1O)CCC(C)(C(=O)O)O2 (centres unmarked),,"lipid peroxidation, inhibitor",,,IC50,107 µg/mL
